Experimental data collected from several papers.
Lines come from different studies, so protocols differ. Values after ≈ are worked out from the molar mass of the structure shown.

Structure (SMILES) | tested on | assay | system | setting | quantity | value
NC(=O)c1cccnc1 |  | tissue relaxation, agonist | rat |  | EC50 | ~1000 µM
O=c1[nH]c(NCc2ccc(Cl)c(Cl)c2)nc2ncn(CCN3CCOCC3)c12 | Lacticaseibacillus casei | microbial growth, agar dilution |  | 48 h | MIC | 16 µg/mL (≈ 37.8 µM)
CCN(CC)CCNC(=O)c1c(C)[nH]c(/C=C2\C(=O)Nc3ccc(F)cc32)c1C | ZR75 | cell growth or viability |  | 30 µM | inhibition | 90.7%
C[C@@H](c1ncncc1F)[C@](O)(Cn1cncn1)c1ccc(F)cc1F | Acanthamoeba castellanii | parasite growth, resazurin |  | 96 h | IC50 | 2.69 µM
Cc1ccc(C(CS(=O)(=O)c2ccccc2)=NN=C2N=C(c3ccc(Br)cc3)CS2)cc1 | WM 266-4 | cell growth or viability, MTT |  | 100 µM, 48 h | viability | 31.7%
COc1cc2ncnc(NN=C3C(=O)Nc4ccc(F)cc43)c2cc1OC | ZR75 | cell growth or viability |  | 10 µM | inhibition | 19.2%
Nc1ccc(S(=O)(=O)Nc2ncccn2)cc1 | Toxoplasma gondii | parasite growth | human Fibroblast | intracellular | IC50 | 27.3 µM
Cc1ccc(C(CS(=O)(=O)c2ccccc2)=NNC2=NC(=O)C(=NNc3ccccc3)S2)cc1 | WM 266-4 | cell growth or viability, MTT |  | 25 µM, 48 h | viability | 41.2%
Cc1ncc([N+](=O)[O-])n1CCO | Lacticaseibacillus casei | microbial growth, agar dilution |  | 48 h | MIC | > 16 µg/mL
Cc1ccc(C(CS(=O)(=O)c2ccccc2)=NNc2nc(C)c(N=Nc3cccc(C)c3)s2)cc1 | WM 266-4 | cell growth or viability, MTT |  | 6.3 µM, 48 h | viability | 46.7%
COc1ccc(-c2nc(NN=C3C(=O)Nc4ccccc43)c3ccccc3n2)cc1OC | ZR75 | cell growth or viability |  | 30 µM | inhibition | 54.9%
NC(=S)NN=C(CS(=O)(=O)c1ccccc1)c1ccc(F)cc1 | WM 266-4 | cell growth or viability, MTT |  | 25 µM, 48 h | viability | 31.3%
CC(C)(C)C1=CC(=NNc2ccc(C#N)cc2)C=C(C(C)(C)C)C1=O | Toxoplasma gondii | parasite growth, fluorescence |  | 5 days, intracellular | IC50 | 3.8 µM
